From PubChem
This is a sample that favours compounds with a hit; in the whole collection about 2.4% have one here.
TbHK1 inh: Trypanosoma brucei hexokinase 1 inhibitors, primary screen, biochemical, G6PDH-coupled NADH absorbance, MLSCN library; recombinant TbHK1, G6PDH-coupled NADH A340; inhibition, % at 10 µM; actives 0.11% (n = 220,000); AID 1430, 2008;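 active = inhibition of 50% or more in the single-dose primary screen; inactive = inhibition below 50%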
EP2 modulator: EP2 receptor modulators, cAMP readout, primary screen, cell-based, HTRF cAMP, PGE2 stimulation. actives 0.83% (n = 260,000). EP2-expressing cells, cAMP HTRF FRET, PGE2 co-stimulation. induction, % at 25 µM. Prostaglandin E2 receptor EP2 subtype (Homo sapiens), P43116. AID 940, 2007;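 active = compounds whose cAMP rise, as percent of the full-agonist control response, exceeds 60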;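 note: rat C6 glioma line stably carrying human EP2 under a CMV promoter; the protocol text gives 20 µM as final concentration; 100% = response of wells given 1 µM PGE2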
Target sequence (P43116 whole entry, looked up): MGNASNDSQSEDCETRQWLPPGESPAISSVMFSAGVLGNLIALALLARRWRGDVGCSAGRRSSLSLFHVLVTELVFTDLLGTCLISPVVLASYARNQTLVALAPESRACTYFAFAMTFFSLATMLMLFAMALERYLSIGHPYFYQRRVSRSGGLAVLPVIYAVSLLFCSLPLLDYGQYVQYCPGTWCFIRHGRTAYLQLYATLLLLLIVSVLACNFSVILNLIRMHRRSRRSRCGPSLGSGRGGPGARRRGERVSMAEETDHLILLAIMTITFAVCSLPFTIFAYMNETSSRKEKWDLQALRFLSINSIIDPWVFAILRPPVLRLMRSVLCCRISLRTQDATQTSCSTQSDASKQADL
PGE2 EP2 inh: human EP2 receptor antagonists, primary screen, TR-FRET cAMP, C6 glioma cells; Prostaglandin E2 receptor EP2 subtype (Homo sapiens), P43116; inhibition, % at 25 µM; C6 glioma cells expressing human EP2; cells stimulated with saturating PGE2; actives 0.52% (n = 260,000);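 active = percent inhibition above 40 after rounding to a whole number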;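 note: rat C6 glioma host cells with rolipram phosphodiesterase inhibitor present; the protocol text gives 20 µM as final concentration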
MT stabilizer: microtubule stabilizers in HeLa cells, primary screen, imaging, high-content imaging; HeLa tubulin immunostaining HCS, 24 h; share of cells brighter than vehicle mean+2SD; % tubulin-high responders, % at 10 µM; actives 0.83% (n = 200,000);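 active = plate Z-score above 3 for both tubulin-high and condensed-nucleus cell shares, with cell loss under 80%, at 10 µM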;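 note: anti alpha tubulin signal scored within the nucleus-defined area of each cell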
HMGR II inh: inhibitors of E. faecalis class II HMGR, primary screen, biochemical, Enterococcus faecalis; HMG-CoA reductase (Enterococcus faecalis, mvaE); purified E. faecalis HMGR, NADPH absorbance 340 nm kinetic; inhibition, % at 10 µM; actives 0.41% (n = 190,000);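 active = inhibition above a set limit, the median over all tested compounds plus 3 SD, cut at about 9.5% in these data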;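 note: enzyme runs in reverse so mevalonate oxidation gives rising NADPH absorbance; 0% = complete reaction with DMSO and 100% = background rate lacking mevalonate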
b-catenin transl: modulators of beta-catenin nuclear translocation, primary screen, imaging, HeLa cells, immunofluorescence, high-content | nuclear translocation activity, % at 5 µM | actives 0.3% (n = 190,000) | AID 1665, 2009;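 active = nuclear translocation activity above 50% at 5 µM, with a well cell count of 50 or more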;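 note: per-cell ratio of nuclear to cytoplasmic median beta-catenin stain intensity; plate controls were DMSO negative control for no effect and GSK-3 inhibitor IX positive control for full effect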
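assay system = human HeLa cells, endogenous beta-catenin | times = compound treatment 24 h, 37°C, 5% CO2 | detection = Anti-beta-catenin immunofluorescence on PFA-fixed, Triton-permeabilized cells, DAPI nuclei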
* marks the source's active call; other numbers are inactive results; nt = no result shown.

SMILES | TbHK1 inh | EP2 modulator | PGE2 EP2 inh | MT stabilizer | HMGR II inh | b-catenin transl
CCCC(=O)NC(Oc1ccc(C(C)=O)cc1)C(Cl)(Cl)Cl (stereo not drawn) | -14 | -10 | 6 | 3 | -7 | -3
C[N+]1([O-])[C@@H]2CC(OC(=O)[C@@H](CO)c3ccccc3)C[C@H]1[C@H]1O[C@H]12 (stereo partly drawn) | nt | 29 | 49* | nt | nt | nt
Cc1ccc(C)c(-c2nc(C)sc2CC(=O)N2CCCCC2CN2CCCC2)c1 (stereo not drawn) | nt | -22 | 9 | nt | nt | nt
COc1cc2c3cc1Oc1c(O)c(OC)cc4c1[C@@H](Cc1ccc(cc1)Oc1cc(ccc1O)C[C@@H]3N(C)CC2)N(C)CC4 | nt | -7 | 48* | nt | nt | nt
COc1ccc(C2C(C#N)=C(N)Oc3c2c(=O)oc2ccccc32)cc1Cn1cc([N+](=O)[O-])cn1 (stereo not drawn) | -2 | 16 | nt | 2 | -2 | 0
CC1=CC(=O)c2c(O)cccc2C1=O | nt | -34 | 79* | nt | nt | nt
Cc1ccc(C=C2C(=O)NC(=S)NC2=O)o1 | nt | -106 | 114* | nt | nt | nt
CN(CCN1CCCCC1)C(=O)Cc1ccc2c(c1)OCCO2 | nt | -19 | 9 | nt | nt | nt
Cn1cccc1/C=C1/C(=O)NC(=S)N(Cc2ccc(F)cc2)C1=O | 6 | -74 | 32 | nt | nt | 54*
CC[C@H]1CN2CCc3cc(OC)c(OC)cc3[C@@H]2C[C@@H]1C[C@H]1NCCc2c1[nH]c1ccc(O)cc21 | nt | -25 | 61* | nt | nt | nt
Cn1cccc1/C=C1/C(=O)NC(=O)N(Cc2ccc(F)cc2)C1=O | 1 | -72 | 12 | nt | nt | 4
O=C1NC(=O)C(CCc2ccncc2)(CCc2ccccn2)C(=O)N1c1ccc(Br)cc1 (stereo not drawn) | -7 | 6 | 6 | 17* | 4 | 1
COc1ccc(-c2nc(C)sc2CC(=O)N(CCN(C)C)C2CCCC2)cc1 | nt | -12 | 3 | nt | nt | nt
O=C(O)C(O)(c1ccc(-c2ccccc2)cc1)c1ccc(-c2ccccc2)cc1 | nt | 12 | 41* | nt | nt | nt
COc1ccccc1CN(CCN(C)C)C(=O)Cc1coc2cc(C)ccc12 | nt | -71 | 21 | nt | nt | nt
O=C1C(Cl)=C(Cl)C(=O)C(Cl)=C1Cl | nt | -36 | 109* | nt | nt | nt
Cc1ccccc1C(=O)NC(Oc1ccccc1)C(Cl)(Cl)Cl (stereo not drawn) | 0 | 63* | 5 | 3 | -5 | -1
Cc1cccc(-n2c(O)c(/C=C3/C(c4ccccc4)=Nc4ccccc43)c(=O)[nH]c2=O)c1 | -12 | -20 | 21 | nt | nt | 52*
CC[C@@H]1[C@@H]2Cc3ccc(O)cc3[C@@]1(CC)CCN2C | nt | 14 | 52* | nt | nt | nt
COc1c(C)cccc1CN1C2CCC1CC(O)(c1ccccc1F)C2 (stereo not drawn) | nt | -41 | 3 | nt | nt | nt
CC(C)CCCn1c(O)c(/C=C2/C=CC=N2)c(=O)[nH]c1=O | 4 | 0 | 4 | 31* | -6 | 16
CCCn1nc(CC(=O)N(C)CCN2CCCCC2)c2ccccc2c1=O | nt | -8 | 6 | nt | nt | nt
CC(/C=N/NC(=O)c1n[nH]c2c1CCC2)=C\c1ccccc1 | -16 | -15 | 7 | 11 | -1 | 215*
CCOC(=O)N(c1ccccc1)P1(=S)OCCO1 | 14 | 24 | 13 | 4 | -4 | 0
Cn1c(=O)c2[nH]cnc2n(C)c1=O.[CH2-][C@H](Cc1cccc2cc(C(=O)O)c(=O)oc12)OC.[Hg].[OH-] | nt | 29 | 59* | nt | nt | nt
SMILES | TbHK1 inh | EP2 modulator | PGE2 EP2 inh | MT stabilizer | HMGR II inh | b-catenin transl
C[C@H](Br)CN(C[C@H](C)Br)c1ccc2c(c1)Cc1ccccc1-2 | nt | -27 | 57* | nt | nt | nt
COc1ccccc1CN(CCN(C)C)C(=O)Cc1c(C)[nH]c2ccc(C)cc12 | nt | -45 | 7 | nt | nt | nt
O=C(NC(Cc1ccccc1)C(=O)N1CCC2(CC1)OCCO2)C1CCCCC1 (stereo not drawn) | 8 | 6 | 3 | 5 | -1 | -2
C[C@]12C=CC(=O)C=C1CCC1C2CC[C@]2(C)C(=O)CCC12 (stereo partly drawn) | nt | 19 | 12 | nt | nt | nt
Cn1cccc1/C=C1/C(=O)NC(=O)N(Cc2ccccc2)C1=O | 34 | -77 | 11 | 6 | 2 | 64*
C=Cn1cc(CN2C3CCC2CC(O)(c2ccc(OC)cc2)C3)c(C)n1 (stereo not drawn) | nt | -17 | 6 | nt | nt | nt
CC(=O)OC1=CC2=CC[C@H]3[C@@H]4CCC(=O)[C@@]4(C)CC(=O)[C@]3(S)[C@]2(C)CC1 | nt | -1 | 63* | nt | nt | nt
O=C(O)c1cc(N=Nc2ccc([As](=O)(O)O)cc2)ccc1O | nt | 33 | 43* | nt | nt | nt
COc1ccc(-n2c(C)nc3cc(C(=O)N4CCC5(CC4)OCCO5)ccc32)cc1 | 1 | 2 | 19 | 24* | 0 | 0
Cc1ccc(-c2nn(Cc3ccccc3)cc2C(=O)O)cc1 | 7 | 0 | 2 | nt | nt | 1
CCC(C)NC(=O)c1c(N)n(CC2CCCO2)c2nc3ccccc3nc12 (stereo not drawn) | -10 | 57 | 15 | 3 | 0 | -6
CC1=NN(c2ccccc2)C(=O)C1/C=C1\C(=O)NC(=O)N(c2cc(C)cc(C)c2)C1=O (stereo not drawn) | -11 | 30 | 8 | 4 | -7 | 4
O=C(O)[C@@H]1C[C@H]1[C@@H](NP(=O)(c1ccccc1)c1ccccc1)c1ccccc1 | 6 | 38 | 13 | 2 | 21* | -2
O=C(c1ccc2c(c1)ncn2-c1ccc(F)cc1F)N1CCC2(CC1)OCCO2 | -1 | -17 | 11 | 21* | -2 | 0
CCCCC(CC)CNCC(O)c1ccccc1 (stereo not drawn) | 14 | 7 | 7 | 5 | 15* | -3
COc1cc2c3cc1Oc1cc(ccc1O)C[C@@H]1c4c(cc(OC)c(O)c4Oc4ccc(cc4)C[C@H]3N(C)CC2)CCN1C | 1 | -18 | 18 | 6 | -1 | 1
COC(=O)C1=C(N)Oc2c(c(=O)oc3ccccc23)C1c1cccc(C(F)(F)F)c1 (stereo not drawn) | nt | -11 | 6 | nt | nt | nt
COc1ccc(C[C@@H]2C(=O)N[C@H](C)C(=O)N(C)[C@@H]3C(=O)N(C)[C@@H](Cc4ccc(O)c(c4)Oc4ccc(cc4)[C@H]3O)C(=O)N[C@@H](C)C(=O)N[C@H](C)C(=O)N2C)cc1 | nt | 27 | 43* | nt | nt | nt
Cc1nc2ccccc2cc1C[N+]12CN3CN(CN(C3)C1)C2 | nt | 6 | 50* | nt | nt | nt
COc1ccc(CCn2c(O)c(C=NCc3ccc4c(c3)OCO4)c(=O)[nH]c2=O)cc1OC | 2 | -35 | 11 | 2 | -4 | -5
COc1ccc(C2=CC(c3ccc(OC)c(OC)c3)c3c(c4ccccc4oc3=O)O2)cc1OC (stereo not drawn) | -19 | 1 | 2 | nt | nt | 100*
